Assay results of several laboratories.
Each line is one published result; the experiments were not run side by side.
Organism: Plasmodium falciparum
Effect on: parasite growth

Structure (SMILES)	assay	test system	conditions	IC50
COC1=C(OC)/C(=C/c2[nH]c(Cc3ccc(Cl)cc3)cc2Cc2ccc(Cl)cc2)N=C1c1ccc[nH]1	SYBR Green	D6	72 h, blood stage	> 2.5 µM
CCCCCCCCNC(C)C(O)c1ccc(SC(C)C)cc1 (stereo not shown)	SYBR Green	3D7	blood stage	0.807 µM
CC1=C(C)/C(=C/c2[nH]c(Cc3ccc(OC(F)(F)F)cc3)cc2Cc2ccc(OC(F)(F)F)cc2)N=C1c1ccc[nH]1	SYBR Green	D6	72 h, blood stage	1.3 µM
N=C(CC(O)c1nc2ccccc2c2ccc(Cl)cc12)Nc1ccc(F)cc1 (stereo not shown)	ELISA	3D7	72 h, blood stage	0.0187 µM
CCCCCCOc1ccc2c(=O)c3c([nH]c2c1)CCCC3	SYBR Green	D6	72 h, blood stage	0.000447 µM
N=C(CC(O)c1cc2cccnc2c2cccnc12)Nc1ccc(F)cc1 (stereo not shown)	ELISA	DD2	72 h, drug-resistant strain, blood stage	8.78 µM
CCN(CC)CCCC(C)Nc1ccnc2cc(Cl)ccc12 (stereo not shown)	SYBR Green	3D7	blood stage	0.0224 µM
Cc1[nH]c(/C=C2\N=C(c3ccc[nH]3)C3=C2OCCO3)cc1Cc1ccc(OC(F)(F)F)cc1	SYBR Green	D6	72 h, blood stage	0.0303 µM
Cc1ccc(N(CC2=NCCN2)c2cccc(O)c2)cc1	–	NF54	blood stage	36.6 µM
CCC1=C(CC)/C(=C/c2[nH]c(Cc3ccc(Cl)cc3)cc2Cc2ccc(Cl)cc2)N=C1c1ccc[nH]1	SYBR Green	D6	72 h, blood stage	0.0796 µM
N=C(CC(O)c1cc2c(F)cc(F)cc2c2cc(C(F)(F)F)ccc12)Nc1ccc(F)c(F)c1 (stereo not shown)	ELISA	3D7	72 h, blood stage	0.0072 µM
COc1ccc2cc1Oc1ccc(cc1)C[C@H]1c3c(cc4c(c3Oc3cc5c(cc3OC)CCN(C)[C@@H]5C2)OCO4)CCN1C	SYBR Green	3D7	blood stage	0.664 µM
O=C1C(O)=C([C@H]2CC[C@H](c3ccc(Cl)cc3)CC2)C(=O)c2ccccc21	SYBR Green	D6	72 h, blood stage	0.000106 µM
CC(C)(C)CC(C)(C)c1ccc(O)c(Cc2ccc(Cl)cc2Cl)c1	–	NF54	blood stage	16.3 µM
N=C(CC(O)c1nc2cc(F)ccc2c2ccc(F)cc12)Nc1ccc(F)cc1 (stereo not shown)	ELISA	DD2	72 h, drug-resistant strain, blood stage	0.936 µM
CC[C@H](CC[C@@H](C)[C@H]1CC[C@H]2[C@@H]3CC=C4C[C@@H](O)CC[C@]4(C)[C@H]3CC[C@]12C)C(C)C	SYBR Green	3D7	48 h, blood stage	9.29 µg/mL
CNCC[C@H](Oc1cccc2ccccc12)c1cccs1	SYBR Green	3D7	blood stage	0.233 µM
COC1=CC(c2ccc[nH]2)=N/C1=C\c1[nH]c(C(=O)O)cc1Cc1ccc(OC(F)(F)F)cc1	SYBR Green	D6	72 h, blood stage	> 2.5 µM
N=C(CC(O)c1nc2ccccc2c2ccccc12)Nc1ccc(F)cc1 (stereo not shown)	ELISA	3D7	72 h, blood stage	0.123 µM
CN(Cc1cnc2nc(N)nc(N)c2n1)c1ccc(C(=O)N[C@@H](CCC(=O)O)C(=O)O)cc1	–	NF54	blood stage	0.0515 µM
N=C(CC(O)c1nc2ccccc2c2ccc(Br)cc12)Nc1ccc(F)cc1 (stereo not shown)	ELISA	DD2	72 h, drug-resistant strain, blood stage	0.0463 µM
CC1=C(C)/C(=C/c2cc(-c3ccc(OC(F)(F)F)cc3)c(C)[nH]2)N=C1c1ccc[nH]1	SYBR Green	D6	72 h, blood stage	> 2.5 µM
